Test [1] is described as follows: Cytotoxicity against human H1299 cells assessed as cell viability at 10 uM after 48 hrs by MTT assay. The class given is functional. The conditions noted are these: NCI-H1299, 48 h, read-out: Activity. In short, it runs like this:
(§1)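 About 2×10³ H1299 cells per well were grown for 24 h at 37 °C in 5% CO2. Compound was dissolved in DMSO immediately before use, diluted in complete medium and left on cells for 48 h. MTT was then added for 4 h at 37 °C, followed by SDS/DMF lysis buffer for 16 h at 37 °C. Absorbance was read at 550 nm.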

The target in test [2] is Telomerase reverse transcriptase (Homo sapiens) (UniProt O14746). The test is described as follows: Inhibition of human tert transcriptional activity assessed as SEAP activity at 100 uM after 24 hrs by SEAP reporter assay. On the set-up: scale not given: the % may be the effect or the level left. In a few lines:
(§2)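 Reporter assay for hTERT transcriptional activity using secreted alkaline phosphatase. About 2 × 10³ cells per well were grown for 24 h at 37 °C, then given fresh medium. Buffer was added to the medium: 2 M diethanolamine, 1 mM MgCl2 and 20 mM L-homoarginine. p-Nitrophenyl phosphate was added to 12 mM final. The rate of absorbance increase was read at 405 nm.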

For test [3] the target is unchanged. The experiment in a line: Inhibition of human tert transcriptional activity assessed as SEAP activity at 1 uM after 24 hrs by SEAP reporter assay. Set-up: scale not given: the % may be the effect or the level left. In short, it runs like this:
as §2
In general terms: In a reporter assay the amount or activity of a reporter protein is the signal.

Test [4] has the same target. The experiment in a line: Inhibition of human tert transcriptional activity assessed as SEAP activity at 10 uM after 24 hrs by SEAP reporter assay. On the set-up: scale not given: the % may be the effect or the level left. In short, it runs like this:
as §2

Test [5] can be described thus: Cytotoxicity against human H1299 cells assessed as cell viability at 100 uM after 48 hrs by MTT assay. The conditions noted are these: NCI-H1299, 48 h, read-out: Activity. It is filed as functional. In a few lines: as §1
(Tetrazolium assays rely on reduction of a dye to a coloured formazan, in cell work by metabolically active cells.)

The nature of test [6]: Cytotoxicity against human H1299 cells assessed as cell viability at 1 uM after 48 hrs by MTT assay. The conditions noted are these: NCI-H1299, 48 h, read-out: Activity. The class given is functional. In a few lines: as §1

Chain of Telomerase reverse transcriptase (Homo sapiens) (O14746 whole entry): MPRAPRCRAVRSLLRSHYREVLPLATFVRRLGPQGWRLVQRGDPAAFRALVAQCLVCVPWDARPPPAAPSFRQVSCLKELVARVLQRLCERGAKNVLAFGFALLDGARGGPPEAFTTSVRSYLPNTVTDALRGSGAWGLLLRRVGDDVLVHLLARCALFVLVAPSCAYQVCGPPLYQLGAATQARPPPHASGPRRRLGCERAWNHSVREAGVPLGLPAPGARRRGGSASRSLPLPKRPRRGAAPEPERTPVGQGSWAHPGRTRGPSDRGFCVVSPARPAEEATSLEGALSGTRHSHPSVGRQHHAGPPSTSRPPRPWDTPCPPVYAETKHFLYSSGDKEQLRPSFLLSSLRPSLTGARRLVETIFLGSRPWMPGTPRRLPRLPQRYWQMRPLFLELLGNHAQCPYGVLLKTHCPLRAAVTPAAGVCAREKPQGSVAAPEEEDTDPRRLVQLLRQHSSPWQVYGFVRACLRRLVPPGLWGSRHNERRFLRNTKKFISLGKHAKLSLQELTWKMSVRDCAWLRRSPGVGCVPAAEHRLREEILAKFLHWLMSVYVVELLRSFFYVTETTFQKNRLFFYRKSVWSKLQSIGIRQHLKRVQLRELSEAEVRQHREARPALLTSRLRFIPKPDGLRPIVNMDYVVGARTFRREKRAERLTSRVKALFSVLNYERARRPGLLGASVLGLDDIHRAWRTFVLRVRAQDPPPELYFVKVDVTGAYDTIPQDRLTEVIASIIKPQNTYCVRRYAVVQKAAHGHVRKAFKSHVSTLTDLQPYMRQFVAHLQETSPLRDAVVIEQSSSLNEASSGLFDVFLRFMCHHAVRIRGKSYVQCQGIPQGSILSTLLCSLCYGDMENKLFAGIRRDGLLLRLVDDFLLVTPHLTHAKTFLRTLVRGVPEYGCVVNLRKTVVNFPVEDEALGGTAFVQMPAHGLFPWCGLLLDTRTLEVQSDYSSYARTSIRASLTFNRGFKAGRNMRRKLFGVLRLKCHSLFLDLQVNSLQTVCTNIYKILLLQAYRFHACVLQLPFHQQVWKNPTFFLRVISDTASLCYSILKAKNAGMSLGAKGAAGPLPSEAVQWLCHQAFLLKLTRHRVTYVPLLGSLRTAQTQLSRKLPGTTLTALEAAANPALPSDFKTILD

On to `Cc1cc(C(=O)Sc2nc3ccc4c(c3[nH]2)C(=O)c2ccccc2C4=O)c(C)o1`, for which the viability at 10 µM in test [1] was determined as 91%. In addition, the Activity in test [2] amounted to 89%; in test [3] it was 104%; in test [4], 100%. In test [5], the viability at 100 µM was determined as 95%. In addition, the viability at 1 µM in test [6] was 95%.
For the molecule `O=C1c2ccccc2C(=O)c2c1ccc1nc(SCCN3CCOCC3)[nH]c21`, in test [1], the viability at 10 µM worked out at 127%. The Activity was determined as 36% in test [2], 119% in test [3] and 105% in test [4]. The viability at 100 µM in test [5] was 73%. Moreover, the viability at 1 µM in test [6] stood at 106%.
On to `CCN(CC)C(=O)Sc1nc2ccc3c(c2[nH]1)C(=O)c1ccccc1C3=O`, for which the viability at 10 µM in test [1] worked out at 119%. Also, the Activity in test [2] is 88%; in test [3], 106%; in test [4] it was 104%. Moreover, the viability at 100 µM in test [5] was 116%. In addition, in test [6], the viability at 1 µM amounted to 118%.

For the origin of these results see ChEMBL document CHEMBL3120102, “Structure-based design, synthesis and biological evaluation of novel anthra[1,2-d]imidazole-6,11-dione homologues as potential antitumor agents” (2013).
